Experimental data: ChEMBL document CHEMBL4251654, “Structure-based design of human immuno- and constitutive proteasomes inhibitors” (Eur J Med Chem, 2018)
Active and inactive are the calls of the source. No cut-off for these calls is given here.

How the values were obtained:
[1] = molecular target: T1, Proteasome subunit beta type-9 (Homo sapiens, UniProt P28065); test: Inhibition of human 20S immunoproteasome beta-1 using Ac-PAL-AMC as substrate incubated for 15 mins measured for 45 mins by fluorescence assay
T1 sequence (P28065 whole entry): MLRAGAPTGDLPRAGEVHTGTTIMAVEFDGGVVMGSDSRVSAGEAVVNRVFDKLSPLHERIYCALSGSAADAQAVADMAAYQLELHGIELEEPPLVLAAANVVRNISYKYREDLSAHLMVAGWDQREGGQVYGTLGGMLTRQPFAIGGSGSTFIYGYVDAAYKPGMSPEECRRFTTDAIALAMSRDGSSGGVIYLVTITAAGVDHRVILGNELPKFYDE
How it was run: (§1)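 Human 20S immunoproteasome (0.3 nM) was given 15 min with compound (0.001-50 μM) in pH 8 buffer of 20 mM Tris-HCl, 10% glycerol, 0.01% SDS, 2% DMSO. Ac-PAL-AMC at 50 μM was the substrate. Fluorescence (ex 360/em 460 nm) was followed 45 min at 37 °C relative to control.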

[2] = molecular target: T2, Proteasome Macropain subunit MB1 (Homo sapiens, UniProt P28074); test: Inhibition of human 20S constitutive proteasome beta-5 using Suc-LLVY-AMC as substrate incubated for 15 mins measured for 45 mins by fluorescence assay
T2 sequence (P28074 whole entry): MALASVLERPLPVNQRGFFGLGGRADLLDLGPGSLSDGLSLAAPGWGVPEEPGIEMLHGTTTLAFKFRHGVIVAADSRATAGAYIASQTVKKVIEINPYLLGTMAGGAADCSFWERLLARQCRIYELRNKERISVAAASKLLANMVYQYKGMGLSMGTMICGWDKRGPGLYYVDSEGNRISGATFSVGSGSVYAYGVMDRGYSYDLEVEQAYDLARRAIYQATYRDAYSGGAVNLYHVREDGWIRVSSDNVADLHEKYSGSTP
How it was run: (§2)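 Human 20S cCP or iCP (0.3 nM) was exposed to compound (0.001-50 μM) for 15 min in pH 8 buffer of 20 mM Tris-HCl, 10% glycerol, 0.01% SDS, 2% DMSO. Suc-LLVY-AMC at 20 μM followed. Fluorescence (ex 360/em 460 nm) was read 45 min at 37 °C versus untreated enzyme.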

[3] = molecular target: Proteasome Macropain subunit (Homo sapiens) (UniProt P49721); test: Inhibition of human 20S constitutive proteasome beta-2 at 50 uM using BocLRR-AMC as substrate incubated for 15 mins measured for 45 mins by fluorescence assay relative to control
Chain of Proteasome Macropain subunit (Homo sapiens) (P49721 whole entry): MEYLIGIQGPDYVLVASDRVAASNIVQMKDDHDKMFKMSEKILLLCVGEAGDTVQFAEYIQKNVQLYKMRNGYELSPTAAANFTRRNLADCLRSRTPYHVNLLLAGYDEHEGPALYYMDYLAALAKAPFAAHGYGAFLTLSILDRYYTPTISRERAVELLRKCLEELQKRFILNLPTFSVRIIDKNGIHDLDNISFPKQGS
How it was run: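 Purified human 20S proteasome (cCP or iCP), 0.3 nM, preincubated 15 min with compound (0.001-50 μM) in pH 8 buffer of 20 mM Tris-HCl, 10% glycerol, 0.005% Triton X-100, 2% DMSO. Then Boc-LRR-AMC at 50 μM was added. AMC fluorescence (ex 360/em 460 nm) was followed 45 min at 37 °C. Activity is relative to an untreated control.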

[4] = molecular target: T3, Proteasome subunit beta type-8 (Homo sapiens, UniProt P28062); test: Inhibition of human 20S immunoproteasome beta-5 using Suc-LLVY-AMC as substrate incubated for 15 mins measured for 45 mins by fluorescence assay; how it was run: as §2
T3 sequence (P28062 whole entry): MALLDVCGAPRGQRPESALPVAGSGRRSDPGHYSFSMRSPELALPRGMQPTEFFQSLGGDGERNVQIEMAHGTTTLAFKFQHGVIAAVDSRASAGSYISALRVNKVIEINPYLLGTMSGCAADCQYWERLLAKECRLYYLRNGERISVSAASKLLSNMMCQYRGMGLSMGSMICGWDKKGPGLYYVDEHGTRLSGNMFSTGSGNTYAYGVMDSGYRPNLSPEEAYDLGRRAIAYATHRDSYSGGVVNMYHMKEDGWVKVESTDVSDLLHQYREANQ

[5] = molecular target: T4, Proteasome subunit beta type-10 (Homo sapiens, UniProt P40306); test: Inhibition of human 20S immunoproteasome beta-2 using BocLRR-AMC as substrate incubated for 15 mins measured for 45 mins by fluorescence assay
T4 sequence (P40306 whole entry): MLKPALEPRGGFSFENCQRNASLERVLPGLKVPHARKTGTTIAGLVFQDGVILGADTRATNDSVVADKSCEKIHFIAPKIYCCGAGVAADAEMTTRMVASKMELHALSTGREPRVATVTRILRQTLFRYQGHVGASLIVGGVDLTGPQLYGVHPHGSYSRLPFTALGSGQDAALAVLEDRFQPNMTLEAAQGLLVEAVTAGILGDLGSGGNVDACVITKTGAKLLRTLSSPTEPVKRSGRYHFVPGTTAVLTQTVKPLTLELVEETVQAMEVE

[6] = molecular target: T5, Proteasome subunit beta type-10 (Homo sapiens) (UniProt P40306); test: Inhibition of human 20S immunoproteasome beta-2 at 50 uM using BocLRR-AMC as substrate incubated for 15 mins measured for 45 mins by fluorescence assay relative to control
T5 sequence (whole entry): T4 sequence (P40306 whole entry)

[7] = molecular target: T6, Proteasome subunit beta type-8 (Homo sapiens) (UniProt P28062); test: Inhibition of human 20S immunoproteasome beta-5 at 50 uM using Suc-LLVY-AMC as substrate incubated for 15 mins measured for 45 mins by fluorescence assay relative to control; how it was run: as §2
T6 sequence (whole entry): T3 sequence (P28062 whole entry)

[8] = molecular target: T7, Proteasome subunit beta type-9 (Homo sapiens) (UniProt P28065); test: Inhibition of human 20S immunoproteasome beta-1 at 50 uM using Ac-PAL-AMC as substrate incubated for 15 mins measured for 45 mins by fluorescence assay relative to control; how it was run: as §1
T7 sequence (whole entry): T1 sequence (P28065 whole entry)

[9] = molecular target: T8, Proteasome Macropain subunit MB1 (Homo sapiens) (UniProt P28074); test: Inhibition of human 20S constitutive proteasome beta-5 at 50 uM using Suc-LLVY-AMC as substrate incubated for 15 mins measured for 45 mins by fluorescence assay relative to control; how it was run: as §2
T8 sequence (whole entry): T2 sequence (P28074 whole entry)

[10] = molecular target: T9, Proteasome component C5 (Homo sapiens) (UniProt P20618); test: Inhibition of human 20S constitutive proteasome beta-1 at 50 uM using Z-LLE-betaNA as substrate incubated for 15 mins measured for 45 mins by fluorescence assay relative to control
T9 sequence (whole entry): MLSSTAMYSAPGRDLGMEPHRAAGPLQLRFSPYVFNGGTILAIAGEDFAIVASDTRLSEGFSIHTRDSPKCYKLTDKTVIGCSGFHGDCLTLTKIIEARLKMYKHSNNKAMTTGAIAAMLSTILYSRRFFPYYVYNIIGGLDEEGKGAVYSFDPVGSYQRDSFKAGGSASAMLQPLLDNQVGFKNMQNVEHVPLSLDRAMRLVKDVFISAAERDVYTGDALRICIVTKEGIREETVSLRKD
How it was run: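 Human 20S constitutive proteasome, 0.3 nM, was preincubated 15 min with compound (0.001-50 μM) in pH 8 Tris-HCl 20 mM, 10% glycerol, 0.01% SDS, 2% DMSO. Z-LLE-βNA at 50 μM was added. βNA fluorescence (ex 340/em 404 nm) was monitored 45 min at 37 °C against an untreated control.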

| IC50 [1] | IC50 [2] | inhibition [3] | IC50 [4] | IC50 [5] | inhibition [6] | inhibition [7] | inhibition [8] | inhibition [9] | inhibition [10] | SMILES |
| --- | --- | --- | --- | --- | --- | --- | --- | --- | --- | --- |
| 4.8 µM | 4.3 µM | > 85% | 5.2 µM | 16 µM | > 85% | > 85% | > 85% | > 85% | > 85% | C[C@H](NC(=O)[C@H](Cc1ccc(OCc2ccccc2)cc1)NC(=O)OC(C)(C)C)C(=O)N[C@@H](C[C@]1(O)C(=O)Nc2ccccc21)C(=O)NCC1CCCCC1 |
| 12.6 µM | 6.2 µM | > 85% | 7.8 µM | 8.9 µM | > 85% | > 85% | > 85% | > 85% | > 85% | CC(C)(C)OC(=O)N[C@@H](Cc1ccc(OCc2ccccc2)cc1)C(=O)NCC(=O)N[C@@H](C[C@]1(O)C(=O)Nc2ccccc21)C(=O)NCc1ccccc1 |
| 4 µM | 1.74 µM | 30% | 2.7 µM | – | inactive | > 85% | > 85% | > 85% | > 85% | C[C@H](NC(=O)[C@H](Cc1ccc(OCc2ccccc2)cc1)NC(=O)OC(C)(C)C)C(=O)N[C@@H](C[C@]1(O)C(=O)Nc2ccccc21)C(=O)NC(c1ccccc1)c1ccccc1 |
| 4.3 µM | 2.9 µM | > 85% | 3.8 µM | 0.82 µM | > 85% | > 85% | > 85% | > 85% | > 85% | NCCCC[C@H](NC(=O)[C@@H](N)Cc1ccc(OCc2ccccc2)cc1)C(=O)N[C@@H](C[C@]1(O)C(=O)Nc2ccccc21)C(=O)NCc1ccccc1 |
| 2.77 µM | 1.4 µM | > 85% | 1.9 µM | 2.7 µM | > 85% | > 85% | > 85% | > 85% | > 85% | C[C@H](NC(=O)[C@H](Cc1ccc(OCc2ccccc2)cc1)NC(=O)OC(C)(C)C)C(=O)N[C@@H](C[C@]1(O)C(=O)Nc2ccccc21)C(=O)NCc1cccc2ccccc12 |
| 3.5 µM | 2.8 µM | 36% | 2.7 µM | – | 19% | > 85% | > 85% | > 85% | > 85% | C[C@H](NC(=O)[C@H](Cc1ccc(OCc2ccccc2)cc1)NC(=O)OC(C)(C)C)C(=O)N[C@@H](C[C@]1(O)C(=O)Nc2ccccc21)C(=O)NCCC1CCCCC1 |
| – | – | > 85% | – | 22 µM | > 85% | 14% | 17% | 18% | 19% | C[C@H](NC(=O)[C@H](Cc1ccc(OCc2ccccc2)cc1)NC(=O)OC(C)(C)C)C(=O)N[C@@H](C[C@]1(O)C(=O)Nc2ccccc21)C(=O)NCCC(=O)O |
| – | 0.36 µM | inactive | 0.42 µM | – | inactive | > 85% | inactive | > 85% | inactive | NC(=O)C[C@H](NC(=O)OCc1ccccc1)C(=O)N[C@@H](C[C@]1(O)C(=O)Nc2ccccc21)C(=O)NCc1ccccc1 |
| 24.6 µM | 0.88 µM | inactive | 0.572 µM | – | inactive | > 85% | > 85% | > 85% | 20% | C[C@H](O)[C@@H](NC(=O)OCc1ccccc1)C(=O)N[C@@H](C[C@]1(O)C(=O)Nc2ccccc21)C(=O)NCc1ccccc1 |
| 7.31 µM | 6 µM | 45% | 6.5 µM | – | 26% | > 85% | > 85% | > 85% | > 85% | C[C@H](NC(=O)[C@H](Cc1ccc(OCc2ccccc2)cc1)NC(=O)OC(C)(C)C)C(=O)N[C@@H](C[C@]1(O)C(=O)Nc2ccccc21)C(=O)NCCc1ccccc1 |
| 10.3 µM | 5.1 µM | 19% | 3.93 µM | – | 27% | > 85% | > 85% | > 85% | > 85% | C[C@H](NC(=O)[C@H](Cc1ccc(OCc2ccccc2)cc1)NC(=O)OC(C)(C)C)C(=O)N[C@@H](C[C@]1(O)C(=O)N(C)c2ccccc21)C(=O)NCc1ccccc1 |
| – | 64 µM | 14% | – | 106 µM | > 85% | 31% | 17% | > 85% | 15% | COC(=O)CCNC(=O)[C@H](C[C@]1(O)C(=O)Nc2ccccc21)NC(=O)[C@H](C)NC(=O)[C@H](Cc1ccc(OCc2ccccc2)cc1)NC(=O)OC(C)(C)C |
| 8.9 µM | 6.8 µM | 56% | 6.1 µM | – | 18% | > 85% | > 85% | > 85% | > 85% | C[C@H](NC(=O)[C@H](Cc1ccc(OCc2ccccc2)cc1)NC(=O)OC(C)(C)C)C(=O)N[C@@H](C[C@@]1(O)C(=O)N(C)c2ccccc21)C(=O)NCc1ccccc1 |
| 45 µM | 5.1 µM | inactive | 3.96 µM | – | inactive | > 85% | > 85% | > 85% | inactive | C[C@H](NC(=O)OCc1ccccc1)C(=O)N[C@@H](C[C@]1(O)C(=O)Nc2ccccc21)C(=O)NCc1ccccc1 |
